Results on one compound are retold here after ChEMBL document CHEMBL3860061, “A Novel Parkinson's Disease Drug Candidate with Potent Anti-neuroinflammatory Effects through the Src Signaling Pathway” (J Med Chem, 2016).

The target in the assay is Proto-oncogene tyrosine-protein kinase Src (Rattus norvegicus) (UniProt Q9WUD9). The experiment in a line: Inhibition of LPS-induced Src phosphorylation at Tyr-416 residue in Sprague-Dawley rat primary microglia cells at 10 uM preincubated for 1 hr followed by LPS stimulation measured after 3 hrs by Western blot analysis. The essentials:
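Primary microglia from 1-day-old Sprague-Dawley rat brains, grown to confluence 12–14 days, shaken off astroglia (>98% pure). Agent at 10 µM added 1 h before LPS 100 ng/mL. Phosphorylated Src, Akt and PTEN measured 3 h later by Western blot, n = 4.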
On the technique in general: A western blot detects proteins with antibodies after separation by electrophoresis.

The structures appear in SMILES notation. Calls of active or inactive are those of the source. No cut-off for these calls is given here.

Chain of Proto-oncogene tyrosine-protein kinase Src (Rattus norvegicus) (Q9WUD9 2-536 limits assumed): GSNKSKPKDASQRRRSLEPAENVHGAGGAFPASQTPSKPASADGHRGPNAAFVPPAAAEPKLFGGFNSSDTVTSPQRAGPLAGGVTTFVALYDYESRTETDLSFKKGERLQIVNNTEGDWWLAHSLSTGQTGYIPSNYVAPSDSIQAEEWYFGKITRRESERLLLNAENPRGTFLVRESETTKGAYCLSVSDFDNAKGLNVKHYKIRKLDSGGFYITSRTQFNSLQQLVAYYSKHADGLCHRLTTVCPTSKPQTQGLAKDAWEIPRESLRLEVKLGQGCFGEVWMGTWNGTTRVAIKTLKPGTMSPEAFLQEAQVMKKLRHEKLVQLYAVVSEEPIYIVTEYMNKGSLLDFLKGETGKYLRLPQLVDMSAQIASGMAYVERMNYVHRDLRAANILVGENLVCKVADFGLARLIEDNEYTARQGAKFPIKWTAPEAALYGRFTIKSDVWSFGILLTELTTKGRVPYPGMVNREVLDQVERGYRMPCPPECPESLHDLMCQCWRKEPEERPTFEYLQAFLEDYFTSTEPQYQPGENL

For `COc1cc(OC)c(CN[C@@H](CO)C(=O)O)c(OC)c1`, the inhibition entry is “Active”.
